Measurements from ChEMBL document CHEMBL5365541, “Designing peptide amphiphiles as novel antibacterials and antibiotic adjuvants against gram-negative bacteria” (Bioorg Med Chem, 2023).
≈ marks a conversion by molar mass, not a printed value. Calls of active or inactive are those of the source. The calls are words filed in the database; no cut-off is given here.

Key:
[1] = system: Staphylococcus aureus; test: Antibacterial activity against methicillin-resistant Staphylococcus aureus 13C incubated for 20 to 24 hrs by broth microdilution method; type: functional; settings: time 20-24 hrs
Summary of the method: (§1)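 Broth microdilution in MHB: direct colony suspension at 0.5 McFarland diluted to ~10^5 CFU/mL final; peptide stock 1 mg/mL in water at pH 7, serially diluted. Incubated 20-24 h at 37 °C; MIC taken as the lowest concentration inhibiting growth (OD 600 nm, 1% TTC stain); triplicate; vancomycin and gentamicin as positive controls.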

[2] = system: Cell membrane; test: Induction of inner membrane permeability in Escherichia coli K12 assessed as shift in bacterial zeta potential at 40 ug/ml measured after 1 hr; type: subcellular; settings: dose 40.0 µg/ml
[3] = system: Escherichia coli; test: Synergistic antibacterial activity against Escherichia coli K12 assessed as fractional inhibitory concentration index incubated for 20 to 24 hrs in presence of rifampicin by checkerboard broth microdilution assay; type: functional; settings: time 20-24 hrs
Summary of the method: (§2)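 Checkerboard broth microdilution. E. coli K12 or A. baumannii clinical isolate grown to mid-log (OD ~0.8) and diluted to ~10^5 CFU/mL in MHB. Two-fold dilutions of rifampicin or vancomycin run across the plate against two-fold PA dilutions down it. Incubated 20–24 h at 37 °C, OD read at 470 nm. FICi calculated from the combination MICs.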

[4] = system: Staphylococcus aureus; test: Induction of morphological changes in Methicillin-resistant Staphylococcus aureus JE2 assessed as cytoplasmic leakage at 8 ug/ml incubated for 2 hrs by scanning electron microscopy; type: functional, organism-based; settings: dose 8.0 µg/ml
[5] = system: Escherichia coli; test: Induction of morphological changes in Escherichia coli K12 assessed as membrane deformations with protruding holes at 8 ug/ml incubated for 2 hrs by scanning electron microscopy; type: functional, organism-based; settings: dose 8.0 µg/ml
[6] = system: Escherichia coli; test: Induction of morphological changes in Escherichia coli K12 assessed as cytoplasmic leakage at 8 ug/ml incubated for 2 hrs by scanning electron microscopy; type: functional, organism-based; settings: dose 8.0 µg/ml
[7] = system: Staphylococcus aureus; test: Disruption of preformed biofilm in methicillin-resistant Staphylococcus aureus JE2 at MIC to 4 times MIC; type: functional, organism-based
[8] = system: Acinetobacter baumannii; test: Antibacterial activity against Acinetobacter baumannii incubated for 20 to 24 hrs by broth microdilution method; type: functional; settings: time 20-24 hrs
Summary of the method: (§3)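 Broth microdilution: colonies suspended directly to 1.5×10^8 CFU/mL (0.5 McFarland), then diluted in Mueller–Hinton broth to ~10^5 CFU/mL final. PA stock 1 mg/mL in water, pH 7, serially diluted in MHB. Plates incubated 20–24 h at 37 °C. MIC = lowest concentration inhibiting growth, read as OD600 with optional 1% TTC staining. Triplicate.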

[9] = system: Cell membrane; test: Induction of inner membrane permeability in Escherichia coli K12 at 8 to 16 ug/mL by propidium iodide staining based spectrofluorometry; type: subcellular; settings: dose 8-16 µg/ml
Summary of the method: (§4)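 E. coli K12 grown in MHB to mid-log, washed twice in PBS, and diluted to 10^6 CFU/mL in 5 mM HEPES + glucose. Cells preincubated with […] at least 15 min at 37 °C. Then treated with agent at 1/8, 1× or 2× MIC, or with PA–vancomycin 1:1. Fluorescence read at ex 535 / em 615 nm. Polymyxin B as positive control; untreated cells as negative control.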

[10] = system: Cell membrane; test: Induction of inner membrane permeability in Escherichia coli K12 at 4 ug/mL by propidium iodide staining based spectrofluorometry; type: subcellular; settings: dose 4.0 µg/ml; summary of the method: as §4
[11] = system: Staphylococcus aureus; test: Induction of morphological changes in methicillin-resistant Staphylococcus aureus JE2 assessed as membrane deformations with protruding bumps at 8 ug/ml incubated for 2 hrs by scanning electron microscopy; type: functional, organism-based; settings: dose 8.0 µg/ml
[12] = Self assembly property of the compound assessed as zeta potential at 250 ug/mL at pH 7 measured after 2 hrs; type: physicochemical; settings: pH 7, 2 h, dose 250 µg/ml
Summary of the method: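 Peptide self-assembled at 1 mg/mL, pH 7, annealed 2 h at 80 °C, and aged overnight. Diluted to 250 µg/mL in water; zeta potential measured at 25 °C.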

[13] = Toxicity in Galleria mellonella assessed as survival at 75 mg/kg measured after 4 days relative to control; type: organism-based; settings: in vivo, time 4 day
Summary of the method: (§5)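 Acute toxicity in G. mellonella larvae following OECD guidelines: cohorts of five larvae injected starting at 25 mg/kg, retested […] on new larvae if lethality was under 40%, continuing until a toxic dose was found; incubated at 37 °C with mortality recorded daily over 4 days.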

[14] = system: Staphylococcus aureus; test: Antibacterial activity against methicillin-resistant Staphylococcus aureus LAC incubated for 20 to 24 hrs by broth microdilution method; type: functional; settings: time 20-24 hrs; summary of the method: as §1
[15] = system: Escherichia coli; test: Antibacterial activity against Escherichia coli K12 incubated for 20 to 24 hrs by broth microdilution method; type: functional; settings: time 20-24 hrs; summary of the method: as §3
[16] = system: Acinetobacter baumannii; test: Synergistic antibacterial activity against Acinetobacter baumannii assessed as potentiation of rifampicin-induced antibacterial activity by measuring fold increase in rifampicin MIC incubated for 20 to 24 hrs by checkerboard broth microdilution assay relative to rifampicin alone; type: functional; settings: time 20-24 hrs; summary of the method: as §2
[17] = system: HEK293; test: Cytotoxicity against HEK293 cells assessed as reduction in cell viability at 64 to 256 ug/ml incubated for 24 hrs by XTT assay; type: toxicity, cell-based; settings: human, hek293, 24 h, dose 64-256 µg/ml
Summary of the method: (§6)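 HEK-293 cells, passages 3–8, seeded at 5×10^4 per well and preincubated 24 h at 37 °C, 5% CO2. Medium replaced with serially diluted PA, final 8–256 µg/mL, for 24 h, in triplicate. XTT reagent (0.5 mg/mL) added for 4 h at 37 °C, then absorbance read at 600 nm.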

[18] = system: Acinetobacter baumannii; test: Synergistic antibacterial activity against Acinetobacter baumannii assessed as fractional inhibitory concentration index incubated for 20 to 24 hrs in presence of rifampicin by checkerboard broth microdilution assay; type: functional; settings: time 20-24 hrs; summary of the method: as §2
[19] = Toxicity in Galleria mellonella assessed as survival at 125 to 150 mg/kg measured after 4 days relative to control; type: organism-based; settings: in vivo, dose 125-150 mg/kg, time 4 day; summary of the method: as §5
[20] = system: Staphylococcus aureus; test: Antibacterial activity against Methicillin-resistant Staphylococcus aureus JE2 infected in Galleria mellonella assessed as survival at 75 mg/kg measured after 4 days relative to control; type: functional; settings: JE2, 96 h, time 4 day
Summary of the method: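 G. mellonella larvae injected with 10 µL MRSA JE2 at a pre-set infective dose (60-80% lethality within 48 h, not 100% within 24 h) into last left proleg; after 2 h, 10 µL peptide or antibiotic injected into last right proleg; larvae held at 37 °C, mortality recorded daily for 4 days; untreated infected and PBS-only larvae as controls.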

[21] = system: Staphylococcus aureus; test: Induction of morphological changes in methicillin-resistant Staphylococcus aureus JE2 assessed as membrane deformations with protruding holes at 8 ug/ml incubated for 2 hrs by scanning electron microscopy; type: functional, organism-based; settings: dose 8.0 µg/ml
[22] = system: Staphylococcus aureus; test: Antibacterial activity against methicillin-resistant Staphylococcus aureus JE2 incubated for 20 to 24 hrs by broth microdilution method; type: functional; settings: time 20-24 hrs; summary of the method: as §1
[23] = system: Staphylococcus aureus; test: Ratio of MIC for methicillin-resistant Staphylococcus aureus JE2 at pH 5.5 to MIC for methicillin-resistant Staphylococcus aureus JE2 at pH 7.0
[24] = Retention time of the compound by RP-HPLC analysis; type: physicochemical
Summary of the method: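 Reverse-phase HPLC, linear gradient 0–100% acetonitrile in water with 0.1% TFA over 20 min; retention time recorded.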

[25] = system: Escherichia coli; test: Ratio of MIC for Escherichia coli K12 at pH 5.5 to MIC for Escherichia coli K12 at pH 7.0
[26] = system: Staphylococcus aureus; test: Antibacterial activity against methicillin resistant Staphylococcus aureus JE2 measured over 21 days by broth microdilution method; type: functional, organism-based; settings: time 21.0 day
[27] = system: Cell membrane; test: Induction of inner membrane permeability in methicillin-resistant Staphylococcus aureus JE2 assessed as shift in bacterial zeta potential at 40 ug/ml measured after 1 hr; type: subcellular; settings: dose 40.0 µg/ml
Summary of the method: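 Mid-log MRSA JE2 from MHB (OD ~0.8) washed and resuspended in PBS at 5×10^7 CFU/mL, exposed to peptide at 10 × MIC for 1 h, then zeta potential measured at 25 °C; untreated cells as negative control, daptomycin and polymyxin B as reference drugs.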

[28] = Self assembly property of the compound assessed as width of micelles at 1 mg/ml incubated overnight by transmission electron microscopy; type: physicochemical
Summary of the method: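 Samples were dissolved at 2 mM in water, pH 7, and left at room temperature overnight. Applied to copper grids for 5 min, blotted, and negatively stained with NanoVan for 30 s. Imaged by TEM at 120 kV.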

[29] = system: Staphylococcus aureus; test: Inhibition of biofilm formation in methicillin-resistant Staphylococcus aureus JE2 at MIC; type: functional, organism-based
[30] = system: Escherichia coli; test: Induction of morphological changes in Escherichia coli K12 assessed as membrane deformations with protruding bumps at 8 ug/ml incubated for 2 hrs by scanning electron microscopy; type: functional, organism-based; settings: dose 8.0 µg/ml
[31] = Cytotoxicity against HEK293 cells assessed as cell viability up to 64 ug/ml incubated for 24 hrs by XTT assay relative to control; type: toxicity, cell-based; settings: human, up to 64 µg/mL, read-out: Activity; summary of the method: as §6

**Q.** Which MIC [1] does the source give for `CCCCCCCCCCCCCCCCN[C@@H](CCCCN)C(=O)N[C@@H](CCCNC(=N)N)C(=O)N[C@@H](CCCCN)C(=O)N[C@@H](CCCNC(=N)N)C(=O)O` here?
**A.** Its MIC is 8 µg/mL (≈ 9.86 µM).

**Q.** And the Activity [2]?
**A.** The Activity was “Active”.

**Q.** And the “fractional inhibitory concentration index (FICI)” value [3]?
**A.** Its value is 0.62.

**Q.** And the Activity [4]?
**A.** The Activity was “Active”.

**Q.** What about the Activity [5] of the same molecule?
**A.** The Activity was “Active”.

**Q.** What about the Activity [6] of the same molecule?
**A.** Its Activity is “Active”.

**Q.** What about the Activity [7] of the same molecule?
**A.** Its Activity is “inactive”.

**Q.** What about the MIC [8] of the same molecule?
**A.** The MIC was 8 µg/mL (≈ 9.86 µM).

**Q.** And the Activity [9]?
**A.** Its Activity is “Active”.

**Q.** What about the Activity [10] of the same molecule?
**A.** Its Activity is “inactive”.

**Q.** What about the Activity [11] of the same molecule?
**A.** Its Activity is “Active”.

**Q.** What about the Activity [12] of the same molecule?
**A.** The Activity was 15 mV.

**Q.** What about the survival at 96 h [13] of the same molecule?
**A.** The survival at 96 h was 100%.

**Q.** And the MIC [14]?
**A.** The MIC was 8 µg/mL (≈ 9.86 µM).

**Q.** What about the MIC [15] of the same molecule?
**A.** Its MIC is 4 µg/mL (≈ 4.93 µM).

**Q.** And the “fold change (FC)” value [16]?
**A.** The value was 2.

**Q.** What about the Activity [17] of the same molecule?
**A.** The Activity was “Non-Toxic”.

**Q.** And the “fractional inhibitory concentration index (FICI)” value [18]?
**A.** The value was 0.75.

**Q.** What about the survival at 96 h [19] of the same molecule?
**A.** Its survival at 96 h is 80%.

**Q.** And the survival at 75 mg/kg [20]?
**A.** Its survival at 75 mg/kg is 60%.

**Q.** And the Activity [21]?
**A.** Its Activity is “Active”.

**Q.** What about the MIC [22] of the same molecule?
**A.** Its MIC is 4 µg/mL (≈ 4.93 µM).

**Q.** And the Ratio [23]?
**A.** The Ratio was greater than 1.

**Q.** What about the Retention_time [24] of the same molecule?
**A.** Its Retention_time is 13.8 min.

**Q.** And the Ratio [25]?
**A.** The Ratio was greater than 1.

**Q.** What about the Activity [26] of the same molecule?
**A.** The Activity was “Active”.

**Q.** And the Activity [27]?
**A.** The Activity was “Active”.

**Q.** And the Activity [28]?
**A.** The Activity was 7 nm.

**Q.** And the inhibition [29]?
**A.** Its inhibition is “Active”.

**Q.** What about the Activity [30] of the same molecule?
**A.** The Activity was “Active”.

**Q.** And the viability at 24 h [31]?
**A.** Its viability at 24 h is 100%.

**Q.** What does the source list for `CO[C@H]1/C=C/O[C@@]2(C)Oc3c(C)c(O)c4c(O)c(c(/C=N/N5CCN(C)CC5)c(O)c4c3C2=O)NC(=O)/C(C)=C\C=C\[C@H](C)[C@H](O)[C@@H](C)[C@@H](O)[C@@H](C)[C@H](OC(C)=O)[C@@H]1C` [RIFAMPIN]?
**A.** MIC [8]: 8 µg/mL (≈ 9.72 µM); MIC [15]: 8 µg/mL (≈ 9.72 µM)
